According to ChEMBL document CHEMBL5653631, “A Potent and Selective ULK1 Inhibitor Suppresses Autophagy and Sensitizes Cancer Cells to Nutrient Stress” (iScience, 2018):
Each block holds one compound with its values, some of them ahead of it.

Legend:
[1] = target: Protein kinase C iota type (Homo sapiens) (UniProt P41743); experiment: Inhibition of human recombinant PKCi at 500 nM related to control ULK1
[2] = target: Serine/threonine-protein kinase Chk2 (Homo sapiens) (UniProt O96017); experiment: Inhibition of human recombinant CHK2 at 500 nM related to control ULK1
Serine/threonine-protein kinase Chk2 (Homo sapiens), sequence (O96017 whole entry): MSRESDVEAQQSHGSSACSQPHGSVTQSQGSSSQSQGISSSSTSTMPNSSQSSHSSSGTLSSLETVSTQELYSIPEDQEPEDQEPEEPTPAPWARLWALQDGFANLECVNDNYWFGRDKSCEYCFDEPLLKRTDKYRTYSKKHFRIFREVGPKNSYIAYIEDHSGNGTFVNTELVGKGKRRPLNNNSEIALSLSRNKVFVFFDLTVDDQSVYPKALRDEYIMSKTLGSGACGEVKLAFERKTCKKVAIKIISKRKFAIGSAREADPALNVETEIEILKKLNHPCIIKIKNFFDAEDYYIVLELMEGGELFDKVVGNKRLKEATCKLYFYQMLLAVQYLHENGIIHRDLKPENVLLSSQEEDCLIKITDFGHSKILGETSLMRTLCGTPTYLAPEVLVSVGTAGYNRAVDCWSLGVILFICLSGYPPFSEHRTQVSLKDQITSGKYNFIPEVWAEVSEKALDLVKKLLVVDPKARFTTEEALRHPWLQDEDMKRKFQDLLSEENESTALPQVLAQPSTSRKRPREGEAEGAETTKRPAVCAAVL

[3] = target: Interferon-induced, double-stranded RNA-activated protein kinase (Homo sapiens) (UniProt P19525); experiment: Inhibition of human recombinant PKR at 500 nM related to control ULK1
[4] = target: Misshapen-like kinase 1 (Homo sapiens) (UniProt Q8N4C8); experiment: Inhibition of human recombinant MINK at 500 nM related to control ULK1
Misshapen-like kinase 1 (Homo sapiens), sequence (Q8N4C8 whole entry, looked up): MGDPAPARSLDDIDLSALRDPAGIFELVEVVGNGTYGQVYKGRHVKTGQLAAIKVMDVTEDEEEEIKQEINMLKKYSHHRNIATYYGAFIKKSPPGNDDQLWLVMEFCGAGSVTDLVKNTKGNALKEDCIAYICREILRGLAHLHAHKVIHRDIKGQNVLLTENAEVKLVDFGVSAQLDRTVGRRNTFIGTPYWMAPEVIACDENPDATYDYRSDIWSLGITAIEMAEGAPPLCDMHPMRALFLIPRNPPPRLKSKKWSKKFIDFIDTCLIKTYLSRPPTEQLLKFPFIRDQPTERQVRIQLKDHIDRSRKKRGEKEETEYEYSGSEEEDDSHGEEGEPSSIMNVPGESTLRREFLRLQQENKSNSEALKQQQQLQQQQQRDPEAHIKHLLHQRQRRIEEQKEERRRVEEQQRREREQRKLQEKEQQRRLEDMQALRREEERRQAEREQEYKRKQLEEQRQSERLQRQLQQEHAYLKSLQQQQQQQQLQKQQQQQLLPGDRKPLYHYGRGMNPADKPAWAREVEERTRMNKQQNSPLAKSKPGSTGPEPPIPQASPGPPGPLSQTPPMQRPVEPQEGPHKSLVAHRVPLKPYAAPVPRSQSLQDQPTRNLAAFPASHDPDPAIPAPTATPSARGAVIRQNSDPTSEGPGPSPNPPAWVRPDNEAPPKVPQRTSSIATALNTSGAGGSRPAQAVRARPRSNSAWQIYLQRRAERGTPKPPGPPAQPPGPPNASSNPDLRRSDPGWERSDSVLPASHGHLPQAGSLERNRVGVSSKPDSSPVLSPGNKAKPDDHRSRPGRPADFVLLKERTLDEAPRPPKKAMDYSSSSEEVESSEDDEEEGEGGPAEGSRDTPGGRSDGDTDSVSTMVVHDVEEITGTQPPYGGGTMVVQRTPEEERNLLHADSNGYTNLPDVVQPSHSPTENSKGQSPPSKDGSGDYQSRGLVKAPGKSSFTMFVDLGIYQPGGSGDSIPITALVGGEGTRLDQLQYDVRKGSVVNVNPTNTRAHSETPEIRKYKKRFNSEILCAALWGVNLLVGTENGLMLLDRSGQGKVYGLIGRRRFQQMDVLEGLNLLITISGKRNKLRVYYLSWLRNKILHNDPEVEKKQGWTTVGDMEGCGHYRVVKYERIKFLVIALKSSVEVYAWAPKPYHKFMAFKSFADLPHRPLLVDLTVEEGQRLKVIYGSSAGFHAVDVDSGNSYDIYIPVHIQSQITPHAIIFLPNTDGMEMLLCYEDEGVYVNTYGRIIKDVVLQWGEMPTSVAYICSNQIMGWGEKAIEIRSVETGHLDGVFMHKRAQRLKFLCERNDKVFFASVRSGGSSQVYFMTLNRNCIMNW

[5] = target: RAC-beta serine/threonine-protein kinase (Homo sapiens) (UniProt P31751); experiment: Inhibition of human recombinant AKT2 at 15 nM in presence of ATP by radiometric assay relative to control
RAC-beta serine/threonine-protein kinase (Homo sapiens), sequence (P31751 whole entry): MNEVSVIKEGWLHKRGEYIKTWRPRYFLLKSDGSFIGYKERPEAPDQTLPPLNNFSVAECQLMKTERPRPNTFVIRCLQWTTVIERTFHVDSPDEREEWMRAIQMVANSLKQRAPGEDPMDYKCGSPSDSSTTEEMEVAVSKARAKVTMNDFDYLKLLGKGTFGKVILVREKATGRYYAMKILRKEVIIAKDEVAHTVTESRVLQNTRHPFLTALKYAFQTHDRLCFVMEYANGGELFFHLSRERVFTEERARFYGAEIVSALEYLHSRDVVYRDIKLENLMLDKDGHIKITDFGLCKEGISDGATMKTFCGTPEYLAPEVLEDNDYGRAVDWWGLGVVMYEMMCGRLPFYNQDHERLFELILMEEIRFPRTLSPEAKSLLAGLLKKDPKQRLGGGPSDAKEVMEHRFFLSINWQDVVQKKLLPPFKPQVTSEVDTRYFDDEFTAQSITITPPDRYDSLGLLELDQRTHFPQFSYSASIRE
How it was run: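 Panel of 327 recombinant human kinases in radiometric activity assays, each screened in duplicate at a single inhibitor concentration; percent activity remaining relative to vehicle control, percent inhibition taken as 100 minus activity remaining.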

[6] = target: Tau-tubulin kinase 2 (Homo sapiens) (UniProt Q6IQ55); experiment: Inhibition of human recombinant TTBK2 at 15 nM related to control ULK1
Tau-tubulin kinase 2 (Homo sapiens), sequence (Q6IQ55 whole entry): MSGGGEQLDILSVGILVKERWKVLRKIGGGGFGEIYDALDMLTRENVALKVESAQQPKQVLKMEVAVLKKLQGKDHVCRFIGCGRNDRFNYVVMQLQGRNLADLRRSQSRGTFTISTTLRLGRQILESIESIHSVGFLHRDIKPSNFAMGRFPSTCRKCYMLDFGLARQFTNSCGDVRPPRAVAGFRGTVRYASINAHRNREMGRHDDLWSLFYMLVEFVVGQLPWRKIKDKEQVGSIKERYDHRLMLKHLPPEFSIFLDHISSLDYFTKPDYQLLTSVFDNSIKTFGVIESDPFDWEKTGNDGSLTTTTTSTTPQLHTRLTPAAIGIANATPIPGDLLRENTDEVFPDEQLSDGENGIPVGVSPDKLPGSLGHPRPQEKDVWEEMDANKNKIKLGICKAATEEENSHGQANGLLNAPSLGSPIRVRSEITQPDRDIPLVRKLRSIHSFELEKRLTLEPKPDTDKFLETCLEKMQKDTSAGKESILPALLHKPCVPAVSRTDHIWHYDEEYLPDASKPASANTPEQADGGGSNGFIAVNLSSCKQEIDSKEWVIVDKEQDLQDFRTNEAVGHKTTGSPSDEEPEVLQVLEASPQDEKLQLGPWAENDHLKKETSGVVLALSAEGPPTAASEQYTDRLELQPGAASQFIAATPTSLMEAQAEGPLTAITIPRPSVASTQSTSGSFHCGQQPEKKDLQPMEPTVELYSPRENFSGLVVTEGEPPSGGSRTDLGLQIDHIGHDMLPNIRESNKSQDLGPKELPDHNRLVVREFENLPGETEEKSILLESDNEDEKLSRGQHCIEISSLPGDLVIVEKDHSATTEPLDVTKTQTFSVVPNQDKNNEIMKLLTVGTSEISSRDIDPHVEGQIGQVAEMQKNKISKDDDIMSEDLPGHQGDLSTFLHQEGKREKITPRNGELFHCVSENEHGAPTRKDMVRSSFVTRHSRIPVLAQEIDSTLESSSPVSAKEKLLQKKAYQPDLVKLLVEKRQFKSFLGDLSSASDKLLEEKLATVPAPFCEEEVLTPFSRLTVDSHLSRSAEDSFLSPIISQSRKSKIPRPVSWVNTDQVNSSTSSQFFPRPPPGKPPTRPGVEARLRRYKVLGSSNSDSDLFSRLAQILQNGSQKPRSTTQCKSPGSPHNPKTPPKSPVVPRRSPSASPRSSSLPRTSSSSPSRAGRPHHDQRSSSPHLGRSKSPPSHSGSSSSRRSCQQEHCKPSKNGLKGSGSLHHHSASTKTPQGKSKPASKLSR

[7] = target: T1, Tyrosine-protein kinase JAK3 (Homo sapiens) (UniProt P52333); experiment: Inhibition of human recombinant JAK3 at 15 nM related to control ULK1
T1 sequence (whole entry): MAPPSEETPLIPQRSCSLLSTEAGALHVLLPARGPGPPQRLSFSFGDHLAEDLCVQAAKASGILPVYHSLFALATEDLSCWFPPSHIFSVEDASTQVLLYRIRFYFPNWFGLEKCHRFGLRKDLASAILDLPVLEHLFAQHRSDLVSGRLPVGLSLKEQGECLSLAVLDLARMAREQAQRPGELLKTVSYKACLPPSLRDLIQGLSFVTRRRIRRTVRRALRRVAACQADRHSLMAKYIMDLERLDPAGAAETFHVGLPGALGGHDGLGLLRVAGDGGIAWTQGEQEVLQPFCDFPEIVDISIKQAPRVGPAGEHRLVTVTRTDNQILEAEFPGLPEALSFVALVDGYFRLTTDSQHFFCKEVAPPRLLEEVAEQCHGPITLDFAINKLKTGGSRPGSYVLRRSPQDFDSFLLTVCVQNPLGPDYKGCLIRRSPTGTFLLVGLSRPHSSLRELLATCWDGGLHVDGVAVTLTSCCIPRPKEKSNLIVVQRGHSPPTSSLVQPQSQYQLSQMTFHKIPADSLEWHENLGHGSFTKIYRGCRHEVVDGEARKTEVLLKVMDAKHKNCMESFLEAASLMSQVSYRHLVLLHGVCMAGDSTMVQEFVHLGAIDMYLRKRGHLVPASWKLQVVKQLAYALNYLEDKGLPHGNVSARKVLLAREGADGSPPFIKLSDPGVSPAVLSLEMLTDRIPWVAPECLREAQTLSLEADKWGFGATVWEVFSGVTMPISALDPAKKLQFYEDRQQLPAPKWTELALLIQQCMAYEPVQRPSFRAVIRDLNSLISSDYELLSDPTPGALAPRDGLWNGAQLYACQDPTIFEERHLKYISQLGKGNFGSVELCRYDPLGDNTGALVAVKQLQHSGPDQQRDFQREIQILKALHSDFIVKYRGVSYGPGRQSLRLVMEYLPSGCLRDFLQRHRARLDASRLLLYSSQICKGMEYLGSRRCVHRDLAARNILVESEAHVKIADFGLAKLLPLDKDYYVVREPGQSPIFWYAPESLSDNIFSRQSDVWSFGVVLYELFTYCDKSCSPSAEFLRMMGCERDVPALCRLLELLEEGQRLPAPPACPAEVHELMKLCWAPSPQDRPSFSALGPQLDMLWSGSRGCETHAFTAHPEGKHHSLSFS

[8] = target: Protein kinase C delta type (Homo sapiens) (UniProt Q05655); experiment: Inhibition of human recombinant PKCd at 15 nM in presence of ATP by radiometric assay relative to control
Protein kinase C delta type (Homo sapiens), sequence (Q05655 whole entry, looked up): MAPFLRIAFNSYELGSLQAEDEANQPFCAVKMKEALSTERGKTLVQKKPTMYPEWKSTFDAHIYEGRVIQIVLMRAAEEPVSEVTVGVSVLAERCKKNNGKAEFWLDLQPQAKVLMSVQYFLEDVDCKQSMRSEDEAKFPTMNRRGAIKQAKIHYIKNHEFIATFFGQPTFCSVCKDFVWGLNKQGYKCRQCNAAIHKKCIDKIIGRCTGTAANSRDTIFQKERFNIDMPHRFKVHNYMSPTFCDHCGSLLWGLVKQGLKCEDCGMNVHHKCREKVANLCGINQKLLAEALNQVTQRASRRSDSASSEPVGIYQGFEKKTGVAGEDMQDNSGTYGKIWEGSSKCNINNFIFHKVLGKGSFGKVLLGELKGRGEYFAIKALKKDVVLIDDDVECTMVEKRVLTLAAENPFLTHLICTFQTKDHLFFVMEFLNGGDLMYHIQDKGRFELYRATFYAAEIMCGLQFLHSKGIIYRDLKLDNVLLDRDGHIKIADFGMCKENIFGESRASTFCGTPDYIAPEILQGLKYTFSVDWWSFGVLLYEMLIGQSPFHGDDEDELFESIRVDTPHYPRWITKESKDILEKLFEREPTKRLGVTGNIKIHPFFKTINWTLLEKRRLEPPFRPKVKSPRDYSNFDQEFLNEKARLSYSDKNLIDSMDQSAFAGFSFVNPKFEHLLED

[9] = target: T2, Tyrosine-protein kinase ZAP-70 (Homo sapiens) (UniProt P43403); experiment: Inhibition of human recombinant ZAP70 at 40 nM related to control ULK1
T2 sequence (whole entry): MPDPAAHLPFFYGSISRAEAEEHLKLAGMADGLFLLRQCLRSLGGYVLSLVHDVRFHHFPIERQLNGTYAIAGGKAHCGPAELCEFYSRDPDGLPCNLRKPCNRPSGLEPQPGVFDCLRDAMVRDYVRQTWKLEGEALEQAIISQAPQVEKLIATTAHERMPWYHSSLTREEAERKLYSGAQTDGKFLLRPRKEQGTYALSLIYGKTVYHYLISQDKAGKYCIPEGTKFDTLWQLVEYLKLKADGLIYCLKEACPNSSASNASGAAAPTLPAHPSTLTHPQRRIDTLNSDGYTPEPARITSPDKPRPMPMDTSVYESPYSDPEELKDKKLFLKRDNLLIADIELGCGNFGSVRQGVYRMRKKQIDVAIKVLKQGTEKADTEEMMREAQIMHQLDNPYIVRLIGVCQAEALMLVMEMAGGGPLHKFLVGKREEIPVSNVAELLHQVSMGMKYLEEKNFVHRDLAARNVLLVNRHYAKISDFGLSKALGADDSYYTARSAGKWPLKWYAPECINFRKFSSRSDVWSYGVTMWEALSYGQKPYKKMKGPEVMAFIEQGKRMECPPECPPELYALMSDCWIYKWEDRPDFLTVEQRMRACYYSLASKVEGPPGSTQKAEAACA

[10] = target: Serine/threonine-protein kinase MARK2 (Homo sapiens) (UniProt Q7KZI7); experiment: Inhibition of human recombinant MARK2 at 40 nM related to control ULK1
Serine/threonine-protein kinase MARK2 (Homo sapiens), sequence (Q7KZI7 whole entry): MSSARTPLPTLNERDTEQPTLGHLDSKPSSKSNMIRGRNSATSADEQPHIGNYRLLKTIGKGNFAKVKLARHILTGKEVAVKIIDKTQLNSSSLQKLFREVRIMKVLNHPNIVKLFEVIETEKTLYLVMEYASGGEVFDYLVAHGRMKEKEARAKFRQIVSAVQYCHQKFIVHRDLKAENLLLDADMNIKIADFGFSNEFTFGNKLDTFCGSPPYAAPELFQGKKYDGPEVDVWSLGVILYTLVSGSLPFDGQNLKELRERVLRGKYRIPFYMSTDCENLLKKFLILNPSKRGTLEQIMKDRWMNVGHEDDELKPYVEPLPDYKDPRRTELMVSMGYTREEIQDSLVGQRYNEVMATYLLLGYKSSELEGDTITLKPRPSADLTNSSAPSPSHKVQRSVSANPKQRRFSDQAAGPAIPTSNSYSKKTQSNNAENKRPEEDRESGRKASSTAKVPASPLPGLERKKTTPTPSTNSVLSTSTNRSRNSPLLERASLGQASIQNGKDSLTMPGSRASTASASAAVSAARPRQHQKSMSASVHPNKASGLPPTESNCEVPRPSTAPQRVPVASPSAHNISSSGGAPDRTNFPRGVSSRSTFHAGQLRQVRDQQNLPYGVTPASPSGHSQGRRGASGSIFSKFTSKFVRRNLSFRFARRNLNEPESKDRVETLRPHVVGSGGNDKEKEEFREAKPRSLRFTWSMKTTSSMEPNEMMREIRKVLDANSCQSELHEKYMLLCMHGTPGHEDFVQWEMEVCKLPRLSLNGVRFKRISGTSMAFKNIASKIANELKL

[11] = target: T3, cAMP-dependent protein kinase catalytic subunit PRKX (Homo sapiens) (UniProt P51817); experiment: Inhibition of human recombinant PRKX at 40 nM related to control ULK1
T3 sequence (whole entry): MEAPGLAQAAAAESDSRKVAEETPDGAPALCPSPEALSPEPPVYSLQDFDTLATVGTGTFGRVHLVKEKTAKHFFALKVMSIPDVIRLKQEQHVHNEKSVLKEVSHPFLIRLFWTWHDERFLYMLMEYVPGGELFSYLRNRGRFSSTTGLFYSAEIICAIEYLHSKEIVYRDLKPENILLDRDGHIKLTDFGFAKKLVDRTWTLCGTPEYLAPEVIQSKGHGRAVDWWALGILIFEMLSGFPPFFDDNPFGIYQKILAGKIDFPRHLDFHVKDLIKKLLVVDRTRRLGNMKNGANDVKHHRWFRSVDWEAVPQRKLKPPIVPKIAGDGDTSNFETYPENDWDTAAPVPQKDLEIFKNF

fold change (FC) [1]: 0
fold change (FC) [2]: 0
fold change (FC) [3]: 0.05
fold change (FC) [4]: 0.05
SMILES: CNC(=O)c1ccccc1Oc1nc(Nc2cc(OC)c(OC)c(OC)c2)ncc1Br

inhibition [5]: 0%
fold change (FC) [6]: 0
fold change (FC) [7]: 0
inhibition [8]: 0%
SMILES: CC(C)[C@H](NC(=O)c1cc(-c2cnn3cc(-c4ccc(OCCN5CCCCC5)cc4)cnc23)cs1)C(F)(F)F

fold change (FC) [9]: 0
fold change (FC) [10]: 0.16
fold change (FC) [11]: 0.27
SMILES: O=C(N[C@@H](C1CC1)C(F)(F)F)c1cc(-c2cnn3cc(-c4ccc(F)cc4)cnc23)cs1
